From ChEMBL document CHEMBL1137238, “The synthesis and SAR of 2-amino-pyrrolo[2,3-d]pyrimidines: a new class of Aurora-A kinase inhibitors” (Bioorg Med Chem Lett, 2006) come the findings set out here.

For assay [1], the target named is T1, Cyclin-dependent kinase 4 (Homo sapiens, UniProt P11802). The experiment in a line: Inhibition of retinoblastoma phosphorylation by CDK4. Format: functional. The gist of the method:
(§1)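 Purified CDK4 incubated with compounds and retinoblastoma protein substrate in 100 mM Hepes pH 7.5, 75 mM NaCl, 2 mM DTT, 10 mM MgCl2, 30 μM ATP. Stopped after 35 min. Rb phosphorylation at Ser795 measured colorimetrically with a phospho-specific antibody.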

Assay [2] concerns the target Proto-oncogene tyrosine-protein kinase Src (Homo sapiens, UniProt P12931). The experiment in a line: Inhibition of c-src.
Assay [3] deals with Cyclin-dependent kinase 1 (Homo sapiens, UniProt P06493). Nature of the assay: Inhibition of CDK1.
The target in assay [4] is Cyclin-dependent kinase 7 (Homo sapiens, UniProt P50613). The experiment in a line: Inhibition of CDK7.
Assay [5] deals with T1, Cyclin-dependent kinase 4. The experiment in a line: Inhibition of CDK4. Put shortly: as §1
The next assay has as its target Insulin receptor (Homo sapiens, UniProt P06213). Nature of the assay: Inhibition of IRK.
The target of assay [6] is BDNF/NT-3 growth factors receptor (Homo sapiens, UniProt Q16620). The experiment in a line: Inhibition of TrkB.
The target in assay [7] is Vascular endothelial growth factor receptor (Homo sapiens, UniProt P17948+P35916+P35968). The experiment in a line: Inhibition of VEGFR. Format: protein assay.
For assay [8], the target named is Platelet-derived growth factor receptor (Homo sapiens, UniProt P09619+P16234). Nature of the assay: Inhibition of PDGFR. Format: protein-complex assay.
In assay [9] the target is Aurora kinase A (Mus musculus) (UniProt P97477). Nature of the assay: Inhibition of Aurora-A.
Aurora kinase A (Mus musculus), sequence (P97477 whole entry, looked up): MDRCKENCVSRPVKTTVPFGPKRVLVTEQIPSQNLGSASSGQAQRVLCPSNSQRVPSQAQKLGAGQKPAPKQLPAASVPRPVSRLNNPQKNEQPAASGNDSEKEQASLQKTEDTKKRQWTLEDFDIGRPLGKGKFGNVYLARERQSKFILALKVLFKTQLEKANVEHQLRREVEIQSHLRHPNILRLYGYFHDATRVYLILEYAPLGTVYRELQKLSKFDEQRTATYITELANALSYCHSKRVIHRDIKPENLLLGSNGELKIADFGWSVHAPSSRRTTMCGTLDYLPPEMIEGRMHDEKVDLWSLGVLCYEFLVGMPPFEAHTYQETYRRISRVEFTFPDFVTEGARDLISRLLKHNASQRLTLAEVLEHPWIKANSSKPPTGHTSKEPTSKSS

T1 sequence (P11802 whole entry): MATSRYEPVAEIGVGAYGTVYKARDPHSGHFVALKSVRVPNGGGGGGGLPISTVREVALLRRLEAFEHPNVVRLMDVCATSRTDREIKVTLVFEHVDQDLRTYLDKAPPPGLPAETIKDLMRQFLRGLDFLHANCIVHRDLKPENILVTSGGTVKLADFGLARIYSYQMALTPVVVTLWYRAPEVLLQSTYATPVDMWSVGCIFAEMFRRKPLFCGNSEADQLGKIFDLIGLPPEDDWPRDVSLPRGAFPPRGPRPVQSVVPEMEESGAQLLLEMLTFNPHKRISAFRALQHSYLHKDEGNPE
Insulin receptor, sequence (P06213 28-758 limits assumed): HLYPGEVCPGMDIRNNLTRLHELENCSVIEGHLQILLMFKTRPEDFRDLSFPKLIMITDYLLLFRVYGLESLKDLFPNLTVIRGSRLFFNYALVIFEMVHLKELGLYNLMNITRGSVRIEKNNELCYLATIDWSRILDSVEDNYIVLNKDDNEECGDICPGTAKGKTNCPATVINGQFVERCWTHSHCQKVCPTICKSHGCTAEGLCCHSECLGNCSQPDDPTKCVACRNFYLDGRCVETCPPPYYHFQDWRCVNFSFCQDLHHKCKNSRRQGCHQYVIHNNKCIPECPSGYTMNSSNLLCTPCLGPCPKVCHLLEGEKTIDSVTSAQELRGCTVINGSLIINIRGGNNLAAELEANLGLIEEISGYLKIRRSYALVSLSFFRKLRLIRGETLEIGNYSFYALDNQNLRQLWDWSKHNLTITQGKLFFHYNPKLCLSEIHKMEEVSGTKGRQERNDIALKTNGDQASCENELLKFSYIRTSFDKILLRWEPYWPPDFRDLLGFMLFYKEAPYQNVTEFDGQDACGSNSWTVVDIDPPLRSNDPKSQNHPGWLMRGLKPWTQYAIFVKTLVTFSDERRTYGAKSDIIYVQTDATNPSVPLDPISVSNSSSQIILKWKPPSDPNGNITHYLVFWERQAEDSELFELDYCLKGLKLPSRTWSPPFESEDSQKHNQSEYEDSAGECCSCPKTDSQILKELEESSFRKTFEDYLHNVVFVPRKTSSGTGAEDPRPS
Insulin receptor, sequence (P06213 763-1382 limits assumed): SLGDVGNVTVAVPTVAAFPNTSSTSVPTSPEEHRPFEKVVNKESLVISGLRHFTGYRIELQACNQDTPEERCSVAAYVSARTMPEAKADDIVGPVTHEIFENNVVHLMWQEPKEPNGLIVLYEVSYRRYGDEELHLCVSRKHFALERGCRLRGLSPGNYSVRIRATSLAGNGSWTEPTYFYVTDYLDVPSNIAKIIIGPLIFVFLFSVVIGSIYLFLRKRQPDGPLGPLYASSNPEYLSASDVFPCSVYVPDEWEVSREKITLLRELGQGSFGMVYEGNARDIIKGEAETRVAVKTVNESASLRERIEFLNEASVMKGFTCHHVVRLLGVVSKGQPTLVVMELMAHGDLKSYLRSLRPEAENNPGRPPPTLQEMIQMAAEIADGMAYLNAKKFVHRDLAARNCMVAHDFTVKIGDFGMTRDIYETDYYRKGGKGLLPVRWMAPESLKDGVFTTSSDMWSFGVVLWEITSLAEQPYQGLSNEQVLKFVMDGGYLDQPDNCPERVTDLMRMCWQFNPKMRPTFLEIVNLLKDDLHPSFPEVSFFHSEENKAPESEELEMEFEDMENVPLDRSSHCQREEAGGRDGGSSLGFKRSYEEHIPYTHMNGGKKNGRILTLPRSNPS
Cyclin-dependent kinase 1, sequence (P06493 whole entry): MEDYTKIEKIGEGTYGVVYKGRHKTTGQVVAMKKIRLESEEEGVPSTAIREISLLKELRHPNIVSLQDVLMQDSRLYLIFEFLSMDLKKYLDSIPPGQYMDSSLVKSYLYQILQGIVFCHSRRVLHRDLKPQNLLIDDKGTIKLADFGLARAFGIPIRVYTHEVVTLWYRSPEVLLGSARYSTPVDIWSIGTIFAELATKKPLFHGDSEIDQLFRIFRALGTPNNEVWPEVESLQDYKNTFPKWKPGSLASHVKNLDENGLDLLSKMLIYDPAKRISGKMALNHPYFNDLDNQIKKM
Cyclin-dependent kinase 7, sequence (P50613 whole entry): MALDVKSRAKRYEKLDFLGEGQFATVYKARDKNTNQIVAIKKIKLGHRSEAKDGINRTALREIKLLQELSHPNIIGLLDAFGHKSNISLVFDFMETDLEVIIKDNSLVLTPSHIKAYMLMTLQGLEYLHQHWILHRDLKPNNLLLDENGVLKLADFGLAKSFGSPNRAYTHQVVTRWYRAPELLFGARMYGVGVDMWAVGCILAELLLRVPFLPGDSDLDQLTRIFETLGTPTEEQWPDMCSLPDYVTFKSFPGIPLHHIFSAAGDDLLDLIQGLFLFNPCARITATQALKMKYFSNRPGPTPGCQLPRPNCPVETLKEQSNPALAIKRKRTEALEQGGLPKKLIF
BDNF/NT-3 growth factors receptor, sequence (Q16620 whole entry): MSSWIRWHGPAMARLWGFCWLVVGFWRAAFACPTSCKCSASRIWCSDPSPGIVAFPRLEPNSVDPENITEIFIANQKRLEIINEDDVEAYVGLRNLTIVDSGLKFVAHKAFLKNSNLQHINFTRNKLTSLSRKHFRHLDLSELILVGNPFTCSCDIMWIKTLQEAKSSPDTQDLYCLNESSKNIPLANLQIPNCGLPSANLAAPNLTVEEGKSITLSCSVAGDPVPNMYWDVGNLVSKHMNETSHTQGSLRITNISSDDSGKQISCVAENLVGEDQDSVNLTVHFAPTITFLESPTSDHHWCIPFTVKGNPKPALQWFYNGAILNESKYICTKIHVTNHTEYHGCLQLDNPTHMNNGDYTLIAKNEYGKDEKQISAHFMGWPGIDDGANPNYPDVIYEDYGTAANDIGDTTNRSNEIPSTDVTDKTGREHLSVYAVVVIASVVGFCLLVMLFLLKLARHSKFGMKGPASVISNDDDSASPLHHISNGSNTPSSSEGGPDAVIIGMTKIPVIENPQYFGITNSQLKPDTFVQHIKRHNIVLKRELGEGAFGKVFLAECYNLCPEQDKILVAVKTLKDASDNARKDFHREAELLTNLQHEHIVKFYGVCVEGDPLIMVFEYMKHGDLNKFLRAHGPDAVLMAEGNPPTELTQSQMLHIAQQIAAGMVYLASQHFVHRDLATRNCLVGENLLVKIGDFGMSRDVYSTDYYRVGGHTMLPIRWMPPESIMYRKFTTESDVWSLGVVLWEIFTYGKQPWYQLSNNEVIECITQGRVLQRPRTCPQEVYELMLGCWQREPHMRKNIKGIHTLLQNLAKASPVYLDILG
Proto-oncogene tyrosine-protein kinase Src, sequence (P12931 2-536 limits assumed): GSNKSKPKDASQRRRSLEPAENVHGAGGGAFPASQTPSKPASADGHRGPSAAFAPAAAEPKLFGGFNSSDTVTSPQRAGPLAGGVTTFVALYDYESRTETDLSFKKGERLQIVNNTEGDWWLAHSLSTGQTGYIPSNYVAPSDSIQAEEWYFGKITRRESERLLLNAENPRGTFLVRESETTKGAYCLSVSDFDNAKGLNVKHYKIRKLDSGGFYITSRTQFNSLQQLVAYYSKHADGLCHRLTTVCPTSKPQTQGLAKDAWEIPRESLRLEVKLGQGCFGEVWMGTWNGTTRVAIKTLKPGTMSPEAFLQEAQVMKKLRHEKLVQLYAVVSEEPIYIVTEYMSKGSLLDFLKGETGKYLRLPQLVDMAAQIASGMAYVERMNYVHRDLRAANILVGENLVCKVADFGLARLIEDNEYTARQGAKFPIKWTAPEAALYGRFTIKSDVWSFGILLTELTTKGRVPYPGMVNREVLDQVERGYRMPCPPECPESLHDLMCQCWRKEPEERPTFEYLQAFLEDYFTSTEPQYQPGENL

In [1], `CN1CCN(c2ccc(Nc3ncc4ccn(-c5cccnc5)c4n3)cc2)CC1` gave an IC50 of 1400 nM. As to `CN1CCN(c2ccc(Nc3ncc4ccn(C5CCCCC5)c4n3)cc2)CC1`, the IC50 in assay [1] amounted to 31 nM; in assay [2] it was 710 nM; in [3], 1600 nM; in [4], 1500 nM; in assay [5], 31 nM; on Insulin receptor it was 1000 nM. Further, the IC50 is 160 nM in [6], 100 nM in assay [7], 290 nM in assay [8] and 47 nM in assay [9]. Regarding `CN1CCN(c2ccc(Nc3ncc4ccn(C5CC6CCC5C6)c4n3)cc2)CC1` (centres undefined), the IC50 in assay [1] amounted to 29 nM. This lies in the double-digit nanomolar range. In [1], `COCCN1CCN(c2ccc(Nc3ncc4ccn(C5CCCCC5)c4n3)cc2)CC1` returned an IC50 of 110 nM. In [1], `O=C(O)Cc1cccc(Nc2ncc3ccn(C4CCCCC4)c3n2)c1` returned an IC50 of 350 nM. The same measure, in the same setting: in the case of `O=S1(=O)CCN(c2ccc(Nc3ncc4ccn(C5CCCCC5)c4n3)cc2)CC1` it was 1000 nM; in that of `COc1cccc(-n2ccc3cnc(Nc4ccc(N5CCN(C)CC5)cc4)nc32)c1`, 340 nM.

As to `c1cc(N2CCOCC2)ccc1Nc1ncc2ccn(C3CCCCC3)c2n1`, half-maximal inhibition in assay [1] (IC50) was put at 600 nM.

In assay [1], `CN1CCN(c2ccc(Nc3ncc4ccn(-c5cccc(S(C)(=O)=O)c5)c4n3)cc2)CC1` displayed an IC50 of 2000 nM. `CN1CCN(c2ccc(Nc3ncc4ccn(C5Cc6ccccc6C5)c4n3)cc2)CC1` had an IC50 in assay [1] of 2100 nM.
